From ChEMBL document CHEMBL4765238, “Structure-Based Discovery and Optimization of Benzo[ d]isoxazole Derivatives as Potent and Selective BET Inhibitors for Potential Treatment of Castration-Resistant Prostate Cancer (CRPC)” (J Med Chem, 2018)

Experiments:
[1] = biological target: T1, Bromodomain-containing protein 4 (Homo sapiens, UniProt O60885); experiment: Binding affinity to human recombinant His6-tagged BRD4 bromodomain 1 (N44 to E168 residues) expressed in Escherichia coli BL21 (DE3) cells assessed as change in melting temperature at 200 uM incubated for 30 mins by SYPRO orange dye based thermal shift assay
Method in brief: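 Thermal shift assay measuring change in melting temperature of each isolated bromodomain module in the presence of compound versus without.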

[2] = biological target: T1, Bromodomain-containing protein 4; experiment: Inhibition of HYSGRGK(Ac)GGK(Ac)GLGK(Ac)GGAK(Ac)RHRK(Biotin)-OH binding to recombinant human His6-tagged BRD4 bromodomain 1 (N44 to E168 residues) expressed in Escherichia coli BL21 (DE3) cells measured after 2 hrs by Alphascreen assay
[3] = system: VCaP; experiment: cells; details: Homo sapiens, 144 h, read-out: INH
[4] = system: LNCaP C4-2B; experiment: Antiproliferative activity against AR-positive human C4-2B cells assessed as reduction in cell viability incubated for 96 hrs by cell-titer glo assay; type: functional, cell-based
Method in brief: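 Prostate cancer cells treated across a concentration range; viability read by CellTiter-Glo luminescence; experiments in triplicate; IC50 derived from the dose–response curves.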

[5] = biological target: T1, Bromodomain-containing protein 4; experiment: Inhibition of BRD4 bromodomain 1 (unknown origin) by fluorescence polarization assay

SMILES: COc1cc2onc(C)c2cc1NS(=O)(=O)c1ccccc1Cl
- ΔTm [1]: 7.8 °C
- IC50 [2]: 220 nM

SMILES: CCCCn1c(-c2ccc3onc(C)c3c2)nc2ccc(N3CCOCC3)cc21
- ΔTm [1]: 5.9 °C
- IC50 [2]: 1160 nM

SMILES: Cc1cc2onc(C)c2cc1NS(=O)(=O)c1ccc(Cl)cc1
- ΔTm [1]: 1 °C
- IC50 [2]: > 20000 nM

SMILES: CCNC(=O)COc1cc2onc(C)c2cc1NS(=O)(=O)c1cc(Br)ccc1OC
- ΔTm [1]: 5.1 °C
- IC50 [2]: 1600 nM

SMILES: Cc1cc2onc(C)c2cc1NS(=O)(=O)c1cc(Cl)ccc1Cl
- ΔTm [1]: 5 °C
- IC50 [2]: 2350 nM

SMILES: COc1ccc(Cl)cc1S(=O)(=O)Nc1cc2c(C)noc2cc1C
- ΔTm [1]: 6.5 °C
- IC50 [2]: 1050 nM

SMILES: CNC(=O)c1ccc(N2C(=S)N(c3ccc(C#N)c(C(F)(F)F)c3)C(=O)C2(C)C)cc1F [ENZALUTAMIDE]
- inhibition at 33 µM [3]: 50%
- IC50 [4]: 18000 nM

SMILES: Cc1cc2onc(C)c2cc1NS(=O)(=O)c1ccccc1Cl
- ΔTm [1]: 5.2 °C
- IC50 [2]: 1590 nM

SMILES: Cc1noc2c(Br)cc(-c3nc4ccc(N5CCOCC5)cc4n3CC3CC3)cc12
- ΔTm [1]: 6 °C
- IC50 [2]: 2360 nM

SMILES: Cc1noc2c(Br)cc(-c3nc4ccc(N5CCOC[C@@H]5C)cc4n3CC3CCCCC3)cc12
- ΔTm [1]: 7.2 °C
- IC50 [2]: 320 nM

SMILES: Cc1cc2onc(C)c2cc1NS(=O)(=O)c1ccccc1Br
- ΔTm [1]: 4.4 °C
- IC50 [2]: 1840 nM

SMILES: COc1ccc(S(=O)(=O)Nc2cc3c(C)noc3cc2C)cc1
- ΔTm [1]: 1.5 °C
- IC50 [2]: > 20000 nM

SMILES: COCCn1c(-c2cc(Br)c3onc(C)c3c2)nc2ccc(N3CCOCC3)cc21
- ΔTm [1]: 4.5 °C
- IC50 [2]: > 20000 nM

SMILES: Cc1cc2onc(C)c2cc1NS(=O)(=O)c1cccc(Cl)c1Cl
- ΔTm [1]: 4 °C
- IC50 [2]: 3550 nM

SMILES: COc1ccc(Br)cc1S(=O)(=O)Nc1cc2c(C)noc2cc1C
- ΔTm [1]: 7.5 °C
- IC50 [2]: 620 nM

SMILES: COc1ccc(Br)cc1S(=O)(=O)Nc1cc2c(C)noc2cc1O
- ΔTm [1]: 9.2 °C
- IC50 [2]: 230 nM

SMILES: CCCS(=O)(=O)Nc1cc2c(C)noc2cc1C
- ΔTm [1]: 4.5 °C
- IC50 [2]: 2470 nM

SMILES: CCCOc1cc2onc(C)c2cc1NS(=O)(=O)c1cc(Br)ccc1OC
- ΔTm [1]: 6 °C
- IC50 [2]: 420 nM

SMILES: COc1ccc(Br)cc1S(=O)(=O)Nc1cc2c(C)noc2cc1OCC(=O)NCCNC(C)=O
- ΔTm [1]: 5.4 °C
- IC50 [2]: 750 nM

SMILES: CCCn1c(-c2cc(Br)c3onc(C)c3c2)nc2ccc(N3CCOCC3)cc21
- ΔTm [1]: 6.2 °C
- IC50 [2]: 1800 nM

SMILES: COCCn1c(-c2ccc3onc(C)c3c2)nc2ccc(N3CCOCC3)cc21
- ΔTm [1]: 5 °C
- IC50 [2]: 4420 nM

SMILES: Cc1cc2onc(C)c2cc1NS(=O)(=O)c1ccc([N+](=O)[O-])cc1
- ΔTm [1]: 0.5 °C
- IC50 [2]: > 20000 nM

SMILES: CCC(C)n1c(-c2ccc3onc(C)c3c2)nc2ccc(N3CCOCC3)cc21 (stereo not drawn)
- ΔTm [1]: 4.8 °C
- IC50 [2]: 3620 nM

SMILES: Cc1cc2onc(C)c2cc1NS(=O)(=O)c1c(Cl)cccc1Cl
- ΔTm [1]: 1.1 °C
- IC50 [2]: > 20000 nM

SMILES: COC(=O)c1ccccc1S(=O)(=O)Nc1cc2c(C)noc2cc1C
- ΔTm [1]: 3 °C
- IC50 [2]: 6930 nM

SMILES: COc1ccc(OC)c(S(=O)(=O)Nc2cc3c(C)noc3cc2C)c1
- ΔTm [1]: 2 °C
- IC50 [2]: 10700 nM

SMILES: Cc1noc2ccc(-c3nc4ccc(N5CCOCC5)cc4n3Cc3ccccc3)cc12
- ΔTm [1]: 6 °C
- IC50 [2]: 1670 nM

SMILES: COc1ccc(Br)cc1S(=O)(=O)Nc1cc2c(C)noc2cc1OCC(=O)NCCN1CCOCC1
- ΔTm [1]: 4.8 °C
- IC50 [2]: 2270 nM

SMILES: Cc1noc2ccc(-c3nc4ccc(N5CCOCC5)cc4n3CC3CCCCC3)cc12
- ΔTm [1]: 5.4 °C
- IC50 [2]: 180 nM

SMILES: COc1ccc(C)cc1S(=O)(=O)Nc1cc2c(C)noc2cc1C
- ΔTm [1]: 4.6 °C
- IC50 [2]: 2130 nM

SMILES: CCOC(=O)C[C@@H]1N=C(c2ccc(Cl)cc2)c2cc(OC)ccc2-n2c(C)nnc21
- IC50 [5]: 631 nM

SMILES: Cc1noc2ccc(-c3nc4ccc(N5CCOCC5)cc4n3CC3CC3)cc12
- ΔTm [1]: 6.5 °C
- IC50 [2]: 1410 nM

SMILES: CCCn1c(-c2ccc3onc(C)c3c2)nc2ccc(N3CCOCC3)cc21
- ΔTm [1]: 6.5 °C
- IC50 [2]: 1370 nM

SMILES: Cc1cc2onc(C)c2cc1NS(=O)(=O)c1ccccc1
- ΔTm [1]: 2 °C
- IC50 [2]: 4960 nM

SMILES: COc1cc2onc(C)c2cc1NS(=O)(=O)c1cc(Cl)ccc1Cl
- ΔTm [1]: 7.3 °C
- IC50 [2]: 440 nM

SMILES: CCOc1cc2onc(C)c2cc1NS(=O)(=O)c1cc(Br)ccc1OC
- ΔTm [1]: 9.2 °C
- IC50 [2]: 150 nM

SMILES: Cc1cc2onc(C)c2cc1NS(=O)(=O)c1ccccc1C(=O)O
- ΔTm [1]: 3.8 °C
- IC50 [2]: 5810 nM

SMILES: Cc1cc2onc(C)c2cc1NS(=O)(=O)C1CCCCC1
- ΔTm [1]: 4.5 °C
- IC50 [2]: 2240 nM

SMILES: CCCCn1c(-c2cc(Br)c3onc(C)c3c2)nc2ccc(N3CCOCC3)cc21
- ΔTm [1]: 7.2 °C
- IC50 [2]: 520 nM

SMILES: Cc1cc2onc(C)c2cc1NS(=O)(=O)C1CCCC1
- ΔTm [1]: 5 °C
- IC50 [2]: 3050 nM

SMILES: CCS(=O)(=O)Nc1cc2c(C)noc2cc1C
- ΔTm [1]: 3 °C
- IC50 [2]: 5300 nM

SMILES: COc1ccc(Br)cc1S(=O)(=O)Nc1cc2c(C)noc2cc1OCC(=O)O
- ΔTm [1]: 6.2 °C
- IC50 [2]: 580 nM

SMILES: Cc1cc2onc(C)c2cc1NS(=O)(=O)c1ccc(F)cc1
- ΔTm [1]: 2 °C
- IC50 [2]: 9820 nM

SMILES: COc1cc2onc(C)c2cc1NS(=O)(=O)c1cc(Cl)ccc1OC
- ΔTm [1]: 8.7 °C
- IC50 [2]: 160 nM

SMILES: CCCCS(=O)(=O)Nc1cc2c(C)noc2cc1C
- ΔTm [1]: 5 °C
- IC50 [2]: 2550 nM

SMILES: COc1ccccc1S(=O)(=O)Nc1cc2c(C)noc2cc1C
- ΔTm [1]: 6.6 °C
- IC50 [2]: 830 nM

SMILES: COc1cc2onc(C)c2cc1NS(=O)(=O)c1cc(C)ccc1OC
- ΔTm [1]: 7.8 °C
- IC50 [2]: 470 nM
